Published values collected from several papers.
Protocols differ between the studies behind these lines.
Nectin-4: Nectin-4 (Homo sapiens, UniProt Q96NY8)
UCK1: UCK1 (Homo sapiens, UniProt Q9HA47)
PIK3C2B: Phosphatidylinositol 4-phosphate 3-kinase C2 domain-containing subunit beta (PIK3C2B, Homo sapiens, UniProt O00750)

Structure (SMILES) | target | test | conditions | Kd [nM]
CCCC[C@@H]1NC(=O)[C@H](Cc2ccc(O)cc2)NC(=O)[C@@H]2CCCN2C(=O)[C@H](CCC(=O)O)NC(=O)[C@H](C)NC(=O)[C@H](Cc2ccccc2)NC(=O)[C@@H]2CSCCC(=O)N3CN(CN(C3)C(=O)CCSC[C@H](NC(C)=O)C(=O)N[C@@H](CC(C)(C)C)C(=O)N3CCC[C@H]3C(=O)N[C@@H](CCC(=O)O)C(=O)N[C@H](CCCCNC(=O)CCc3cn(CCOCCOCCOCCN(CCOCCOCCOCCC(=O)N[C@H]4CSCCC(=O)N5CN6CN(C5)C(=O)CCSC[C@H](NC(=O)[C@@H](CC(=O)O)NC(=O)[C@H](Cc5cccc7ccccc57)NC(=O)[C@@H]5CCCN5C4=O)C(=O)N[C@@H](CCSC)C(=O)N[C@@H](CCCCNC(=N)N)C(=O)N[C@@H](CC(=O)O)C(=O)N[C@@H](Cc4c[nH]c5ccccc45)C(=O)N[C@@H](CO)C(=O)N[C@@H]([C@@H](C)O)C(=O)N4CCC[C@H]4C(=O)N4C[C@H](O)C[C@H]4C(=O)N[C@@H](Cc4c[nH]c5ccccc45)C(=O)N[C@H](C(N)=O)CSCCC6=O)CCOCCOCCOCCn4cc(CCC(=O)NCCCC[C@H]5NC(=O)[C@H](CCC(=O)O)NC(=O)[C@@H]6CCCN6C(=O)[C@H](CC(C)(C)C)NC(=O)[C@@H](NC(C)=O)CSCCC(=O)N6CN7CN(C6)C(=O)CCSC[C@H](NC(=O)[C@H](Cc6ccc(O)cc6)NC(=O)[C@@H]6CCCN6C5=O)C(=O)N[C@@H](Cc5ccccc5)C(=O)N[C@@H](C)C(=O)N[C@@H](CCC(=O)O)C(=O)N5CCC[C@H]5C(=O)N[C@@H](Cc5ccc(O)cc5)C(=O)N[C@@H](CCCC)C(=O)N[C@H](C(N)=O)CSCCC7=O)nn4)nn3)C(=O)N3CCC[C@H]3C(=O)N[C@@H](Cc3ccc(O)cc3)C(=O)N2)C(=O)CCSC[C@@H](C(N)=O)NC1=O | Nectin-4 | binding, SPR |  | 2.7
[N-]=[N+]=N[C@@H]1[C@H](O)[C@@H](CO)O[C@H]1n1ccc(=O)[nH]c1=O | UCK1 | binding, fluorescence |  | 181
NC(=O)c1ncn([C@@H]2O[C@H](COP(=O)(O)O)[C@@H](O)[C@H]2O)c1N | Adenylosuccinate lyase (ADSL, Homo sapiens, UniProt P30566) | binding, ITC |  | 34000
C=CC(=O)N1CCC(C(=O)N(C)CC(=O)N2CCN(c3nc(-c4cnc(N)nc4C(F)F)nc(N4CCOCC4)n3)CC2)CC1 | PIK3C2B | binding, competition with immobilised ligand |  | 155
CCCC[C@@H]1NC(=O)[C@H](Cc2ccc(O)cc2)NC(=O)[C@@H]2CCCN2C(=O)[C@H](CC(=O)O)NC(=O)[C@H](C)NC(=O)[C@H](Cc2ccccc2)NC(=O)[C@@H]2CSCCC(=O)N3CN(CN(C3)C(=O)CCSC[C@@H](C(=O)N[C@@H](C)C(N)=O)NC1=O)C(=O)CCSC[C@H](NC(C)=O)C(=O)N[C@@H](CC(C)(C)C)C(=O)N1CCC[C@H]1C(=O)N[C@@H](CCC(=O)O)C(=O)N[C@H](CCCCNC(=O)CCc1cn(CCOCCOCCOCCOCCOCCC(=O)N[C@H]3CSCCC(=O)N4CN5CN(C4)C(=O)CCSC[C@H](NC(=O)[C@@H](CC(=O)O)NC(=O)[C@H](Cc4cccc6ccccc46)NC(=O)[C@@H]4CCCN4C3=O)C(=O)N[C@@H](CCSC)C(=O)N[C@@H](CCCCNC(=N)N)C(=O)N[C@@H](CC(=O)O)C(=O)N[C@@H](Cc3c[nH]c4ccccc34)C(=O)N[C@@H](CO)C(=O)N[C@@H]([C@@H](C)O)C(=O)N3CCC[C@H]3C(=O)N3C[C@H](O)C[C@H]3C(=O)N[C@@H](Cc3c[nH]c4ccccc34)C(=O)N[C@H](C(N)=O)CSCCC5=O)nn1)C(=O)N1CCC[C@H]1C(=O)N[C@@H](Cc1ccc(O)cc1)C(=O)N2 | Nectin-4 | binding, SPR |  | 1.8
C=CC(=O)N1CCC(C(=O)NCC(=O)N2CCN(c3nc(-c4cnc(N)nc4C(F)F)nc(N4CCOCC4)n3)CC2)CC1 | PIK3C2B | binding, competition with immobilised ligand |  | 81
CC(=O)N[C@H](C(=O)N1C[C@H](O)C[C@H]1C(=O)NCc1ccc(-c2scnc2C)cc1)C(C)(C)SCCCCCCNC(=O)C[C@@H]1N=C(c2ccc(Cl)cc2)c2c(sc(C)c2C)-n2c(C)nnc21 | Bromodomain-containing protein 3, BD2 (BRD3, Homo sapiens, UniProt Q15059) | binding, ITC |  | 39
NC(=O)C1=CN([C@@H]2O[C@H](COP(=O)(O)OP(=O)(O)OC[C@H]3O[C@@H](n4cnc5c(N)ncnc54)[C@H](OP(=O)(O)O)[C@@H]3O)[C@@H](O)[C@H]2O)C=CC1 | ZMO1885 (Zymomonas mobilis, UniProt Q5NLA1, Y343W) | binding |  | 702000
CCCC[C@@H]1NC(=O)[C@H](Cc2ccc(O)cc2)NC(=O)[C@@H]2CCCN2C(=O)[C@H](CC(=O)O)NC(=O)[C@H](C)NC(=O)[C@H](Cc2ccccc2)NC(=O)[C@@H]2CSCCC(=O)N3CN(CN(C3)C(=O)CCSC[C@@H](C(=O)N[C@@H](CNC(=O)Cn3cc(CCC(=O)NCCC(=O)N(C)CC(=O)N(C)CC(=O)N(C)CC(=O)N(C)CC(=O)N(C)CC(=O)N(C)CC(=O)N(C)CC(=O)N(C)CC(=O)N(C)CC(=O)N(C)CC(=O)N[C@H]4CSCCC(=O)N5CN6CN(C5)C(=O)CCSC[C@H](NC(=O)[C@@H](CC(=O)O)NC(=O)[C@H](Cc5cccc7ccccc57)NC(=O)[C@@H]5CCCN5C4=O)C(=O)N[C@@H](CCSC)C(=O)N[C@@H](CCCCNC(=N)N)C(=O)N[C@@H](CC(=O)O)C(=O)N[C@@H](Cc4c[nH]c5ccccc45)C(=O)N[C@@H](CO)C(=O)N[C@@H]([C@@H](C)O)C(=O)N4CCC[C@H]4C(=O)N4C[C@H](O)C[C@H]4C(=O)N[C@@H](Cc4c[nH]c5ccccc45)C(=O)N[C@H](C(N)=O)CSCCC6=O)nn3)C(N)=O)NC1=O)C(=O)CCSC[C@H](NC(C)=O)C(=O)N[C@@H](CC(C)(C)C)C(=O)N1CCC[C@H]1C(=O)N[C@@H](CCC(=O)O)C(=O)N[C@H](C)C(=O)N1CCC[C@H]1C(=O)N[C@@H](Cc1ccc(O)cc1)C(=O)N2 | Nectin-4 | binding, SPR |  | 2.6
Cc1cc2nc3c(=O)[nH]c(=O)nc-3n(C[C@H](O)[C@H](O)[C@H](O)COP(=O)(O)OP(=O)(O)OC[C@H]3O[C@@H](n4cnc5c(N)ncnc54)[C@H](O)[C@@H]3O)c2cc1C | Heterogeneous nuclear ribonucleoprotein U-like protein 1 (HNRNPUL1, Homo sapiens, UniProt Q9BUJ2) | binding | lysate | 11
Cc1cnc(-c2ccc(-c3ccc(NC(=O)Nc4c(F)cc(F)cc4F)cc3F)c3c2C(=O)NC3)[nH]1 | Cytoplasmic tyrosine-protein kinase BMX (BMX, Homo sapiens, UniProt P51813) | binding, competition with immobilised ligand |  | 14
CCCCc1nc2cc(/C=C/C(=O)NO)ccc2n1CCN(CC)CC | Histone deacetylase 2 (HDAC2, Homo sapiens, UniProt Q92769) | cell-free assay |  | 1300
Cc1cc(Nc2cc3ncccc3c(N[C@@H]3C[C@H]4CC[C@@H](C3)N4CCC#N)n2)n[nH]1 | Serine/threonine-protein kinase 16 (STK16, Homo sapiens, UniProt O75716) | binding, competition with immobilised ligand |  | 110
CCCCCC(C)=O | Or85b (Drosophila melanogaster, UniProt Q9VHQ7) | binding, MST |  | ~800
[N-]=[N+]=N[C@@H]1[C@H](O)[C@@H](CO)O[C@H]1n1ccc(N)nc1=O | UCK1 | binding, fluorescence |  | 65.7
Nc1ncnc2c1ncn2[C@@H]1O[C@H](COP(=O)(O)O)[C@@H](O)[C@H]1O | Adenylosuccinate lyase (ADSL, Homo sapiens, UniProt P30566, R303C) | binding, ITC |  | 130000
CC#CC(=O)N1CC[C@@H](n2cc(-c3ccc(Oc4c(F)cccc4F)cc3)c3c(N)n[nH]c(=O)c32)C1 | Tyrosine-protein kinase TXK (TXK, Homo sapiens, UniProt P42681) | binding, competition with immobilised ligand |  | 136
